Experimental data published in ChEMBL document CHEMBL2169763, “Chiral separation, configurational identification and antihypertensive evaluation of (±)-7,8-dihydroxy-3-methyl-isochromanone-4” (Bioorg Med Chem Lett, 2012).
Active and inactive are the calls of the source. No cut-off for these calls is given here.

How the values were obtained:
[1] = tested on: Rattus norvegicus; experiment: Antihypertensive activity in spontaneously hypertensive rat assessed as reduction in systolic arterial pressure at 80 mg/kg, po measured up to 24 hrs; format: functional, organism-based; design: dose 80 mg/kg; conditions: Artery
Summary of the method: (§1)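 Spontaneously hypertensive rats received a single oral dose of 40 or 80 mg/kg. Systolic, diastolic and mean arterial pressure were recorded from 0 to 24 h after dosing, with heart rate monitored in parallel. Data are given as mean ± SEM (n = 8), and significance was tested against the respective control (p < 0.05, p < 0.01).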

[2] = tested on: Rattus norvegicus; experiment: Antihypertensive activity in spontaneously hypertensive rat assessed as reduction in diastolic arterial pressure at 80 mg/kg, po up to 24 hrs; format: functional, organism-based; design: dose 80 mg/kg; conditions: Artery; summary of the method: as §1
[3] = tested on: Rattus norvegicus; experiment: Antihypertensive activity in spontaneously hypertensive rat assessed as reduction in mean arterial pressure at 80 mg/kg, po up to 24 hrs; format: functional, organism-based; design: dose 80 mg/kg; conditions: Artery; summary of the method: as §1
[4] = tested on: Rattus norvegicus; experiment: Toxicity in spontaneously hypertensive rat assessed as change in basal heart rate at 50 mg/kg, po measured up to 24 hrs; format: organism-based; design: dose 50 mg/kg, route oral; conditions: in vivo
[5] = tested on: Rattus norvegicus; experiment: Antihypertensive activity in spontaneously hypertensive rat assessed as reduction in diastolic arterial pressure at 80 mg/kg, po at 6 hrs; format: functional, Artery; design: scale not given: the % may be the effect or the level left; summary of the method: as §1
[6] = tested on: Rattus norvegicus; experiment: Antihypertensive activity in spontaneously hypertensive rat assessed as reduction in diastolic arterial pressure at 40 mg/kg, po at 6 hrs; format: functional, organism-based; design: dose 40 mg/kg; conditions: Artery; summary of the method: as §1
[7] = tested on: Rattus norvegicus; experiment: Antihypertensive activity in spontaneously hypertensive rat assessed as reduction in systolic arterial pressure at 40 mg/kg, po measured up to 24 hrs; format: functional, organism-based; design: dose 40 mg/kg; conditions: Artery; summary of the method: as §1

CC1OCc2c(ccc(O)c2O)C1=O (racemic)
Activity [1]: Active | Activity [2]: Active | Activity [3]: Active | Activity [4]: Non-toxic

C[C@H]1OCc2c(ccc(O)c2O)C1=O
Activity [1]: Active | Activity [2]: Active | Activity [3]: Active | Activity [4]: Non-toxic | Activity [5]: 30%

C[C@H](CS)C(=O)N1CCC[C@H]1C(=O)O
Activity [6]: Active | Activity [7]: Active

C[C@@H]1OCc2c(ccc(O)c2O)C1=O
Activity [1]: Active | Activity [2]: Active | Activity [3]: Active | Activity [4]: Non-toxic
